Columns and labels:
[1] = test system: Liver microsome; assay: Clearance in rat liver microsomes at 2 uM by LC-MS/MS analysis; format: ADME
In short: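 Rat liver microsomes at 0.5 mg/mL were incubated with 2 μM compound (final) and an NADPH-regenerating system. Aliquots were taken at 1, 3, 6, 9, 15, 25, 35 and 45 min and quenched in acetonitrile containing internal standard. Depletion was measured by LC-MS/MS. Clmic = −slope × 1000 / protein concentration (mg/mL), not corrected for microsomal protein binding.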

[2] = target: Cannabinoid receptor 1 (Homo sapiens, UniProt P21554); assay: Displacement of [3H]CP55940 from human CB1 receptor expressed in CHOK1 cells after 1 hr by liquid scintillation counting analysis; format: cell-based, CHO-K1
[3] = target: Cannabinoid receptor 2 (Homo sapiens, UniProt P34972); assay: Displacement of [3H]CP55940 from human CB2 receptor expressed in CHOK1 cells after 1 hr by liquid scintillation counting analysis; format: cell-based, CHO-K1
In short: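 Membranes from butyrate-treated (5 mM, 24 h) CHO-K1 cells stably expressing human CB2, incubated with 0.3 nM [3H]CP55940 and increasing ligand concentrations, 60 min, 30 °C, pH 7.4 Tris buffer with 0.1% fatty acid-free BSA and 1% DMSO; nonspecific binding with 10 μM CP55940; filtration, scintillation counting; tested in triplicate.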

Cannabinoid receptor 1, sequence (P21554 whole entry): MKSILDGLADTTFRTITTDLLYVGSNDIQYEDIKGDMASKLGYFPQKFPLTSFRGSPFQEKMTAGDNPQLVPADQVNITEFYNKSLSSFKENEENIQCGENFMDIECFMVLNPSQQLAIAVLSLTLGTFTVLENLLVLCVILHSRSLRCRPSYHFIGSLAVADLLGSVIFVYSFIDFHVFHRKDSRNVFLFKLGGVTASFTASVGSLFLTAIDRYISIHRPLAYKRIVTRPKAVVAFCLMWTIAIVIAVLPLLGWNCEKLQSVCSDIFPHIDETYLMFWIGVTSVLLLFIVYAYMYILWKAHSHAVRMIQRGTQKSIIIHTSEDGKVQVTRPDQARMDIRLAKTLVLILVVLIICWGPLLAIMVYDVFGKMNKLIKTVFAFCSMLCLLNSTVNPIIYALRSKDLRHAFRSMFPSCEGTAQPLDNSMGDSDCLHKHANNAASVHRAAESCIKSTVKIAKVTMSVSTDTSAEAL
Cannabinoid receptor 2, sequence (P34972 whole entry): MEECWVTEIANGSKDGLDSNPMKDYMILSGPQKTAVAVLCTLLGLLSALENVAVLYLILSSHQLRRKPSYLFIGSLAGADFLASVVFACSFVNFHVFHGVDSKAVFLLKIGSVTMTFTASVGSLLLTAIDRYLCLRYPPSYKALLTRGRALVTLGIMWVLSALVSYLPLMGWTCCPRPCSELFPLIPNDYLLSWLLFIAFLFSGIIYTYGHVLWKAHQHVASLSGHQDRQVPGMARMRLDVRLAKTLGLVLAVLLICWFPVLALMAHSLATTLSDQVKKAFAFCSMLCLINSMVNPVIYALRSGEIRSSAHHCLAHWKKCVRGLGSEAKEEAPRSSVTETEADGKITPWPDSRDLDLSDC

| Structure (SMILES) | CLH [1] [µL/min/mg] | Ki [2] [µM] | Ki [3] [µM] | IC50 [2] [µM] | IC50 [3] [µM] |
| --- | --- | --- | --- | --- | --- |
| O=C(N[C@@H]1CCCC[C@H]1O)c1cnc(OCC2CC2)c(-c2cc(C(F)(F)F)ccc2Cl)c1 | 59 | 0.0677 | 2.08 | – | – |
| O=C(N[C@@H]1CCCC[C@H]1O)c1cnc(OCC2CC2)c(-c2ccc(Cl)c(Cl)c2)c1 | – | 0.305 | 1.26 | – | – |
| O=C(N[C@H]1CCCC[C@@H]1O)c1cnc(OCC2CC2)c(-c2ccc(Cl)cc2)c1 | – | 0.247 | 2.64 | – | – |
| O=C(N[C@@H]1CCCC[C@H]1O)c1cnc(OC2CCCC2)c(-c2cc(C(F)(F)F)ccc2Cl)c1 | 367 | – | – | 0.395 | 2.39 |
| O=C(N[C@@H]1CCCC[C@H]1O)c1cnc(OC2CCCC2)c(-c2ccc(Cl)cc2)c1 | – | 0.374 | > 10 | – | – |
| O=C(N[C@@H]1CCCC[C@H]1O)c1cnc(OCc2ncccn2)c(-c2ccc(Cl)cc2)c1 | 12 | 0.0516 | > 10 | – | – |
| O=C(NN1CCCCC1)c1cnc(OCC2CC2)c(-c2ccc(Cl)cc2)c1 | – | 0.563 | > 10 | – | – |
| O=C(O)c1ccc(-c2cc(C(=O)N[C@@H]3CCCC[C@H]3O)cnc2OCC2CC2)cc1 | – | > 10 | > 10 | – | – |
| O=C(N[C@@H]1CCCC[C@H]1O)c1cnc(CCC2CC2)c(-c2ccc(Cl)cc2)c1 | 1503 | 0.0167 | > 10 | – | – |
| O=C(N[C@@H]1CCCC[C@H]1O)c1cnc(Oc2ccccc2)c(-c2ccc(Cl)cc2)c1 | 353 | 1.66 | > 10 | – | – |
| O=C(N[C@@H]1CCCC[C@H]1O)c1cnc(OCC2CC2)c(-c2ccc(C(F)(F)F)cc2)c1 | – | 0.0185 | > 10 | – | – |
| O=C(N[C@@H]1CCCC[C@H]1O)c1cnc(OCC(F)(F)F)c(-c2ccc(Cl)cc2)c1 | 23 | 0.0124 | > 7 | – | – |
| NC(=O)c1ccc(-c2cc(C(=O)N[C@@H]3CCCC[C@H]3O)cnc2OCC2CC2)cc1 | – | > 8 | > 10 | – | – |
| Cc1cc(COc2ncc(C(=O)N[C@@H]3CCCC[C@H]3O)cc2-c2ccc(Cl)cc2)on1 | 151 | 0.0106 | > 10 | – | – |
| O=C(N[C@@H]1CCCC[C@H]1O)c1cnc(OCc2ccccc2)c(-c2ccc(Cl)cc2)c1 | 20 | 0.0402 | > 10 | – | – |
| O=C(N[C@@H]1CCCC[C@H]1O)c1cnc(OC2CCC2)c(-c2ccc(Cl)cc2)c1 | 210 | 0.208 | > 10 | – | – |
| COc1ccc(-c2cc(C(=O)N[C@@H]3CCCC[C@H]3O)cnc2OCC2CC2)cc1 | – | 0.0664 | > 10 | – | – |
| CN(CC1CC1)c1ncc(C(=O)N[C@@H]2CCCC[C@H]2O)cc1-c1ccc(Cl)cc1 | 1730 | 0.0511 | > 10 | – | – |
| O=C(N[C@H]1CCCC[C@H]1O)c1cnc(OCC2CC2)c(-c2ccc(Cl)cc2)c1 | 111 | 0.104 | > 7 | – | – |
| O=C(N[C@@H]1CCCC[C@H]1O)c1cnc(OCC2CC2)c(-c2ccc(Cl)cc2Cl)c1 | – | 0.122 | > 5 | – | – |

| Structure (SMILES) | CLH [1] [µL/min/mg] | Ki [2] [µM] | Ki [3] [µM] | IC50 [2] [µM] | IC50 [3] [µM] |
| --- | --- | --- | --- | --- | --- |
| O=C(N[C@@H]1CCCC[C@H]1O)c1cnc(OCc2ccccn2)c(-c2ccc(Cl)cc2)c1 | 44 | 0.139 | > 10 | – | – |
| O=C(N[C@@H]1CCCC[C@H]1O)c1cnc(OCC2CC2)c(-c2ccc(F)cc2)c1 | 37 | 0.0428 | > 10 | – | – |
| O=C(N[C@@H]1CCCC[C@H]1O)c1cc(-c2ccc(Cl)cc2)c(OCC2CC2)nn1 | – | > 5 | > 3 | – | – |
| CCCCOc1ncc(C(=O)N[C@@H]2CCCC[C@H]2O)cc1-c1ccc(Cl)cc1 | 101 | 0.0438 | > 10 | – | – |
| O=C(N[C@@H]1CCCC[C@H]1O)c1cc(-c2ccc(Cl)cc2)c(OCC2CC2)cn1 | – | > 7 | 1.53 | – | – |
| CC(C)Oc1ncc(C(=O)N[C@@H]2CCCC[C@H]2O)cc1-c1ccc(Cl)cc1 | – | 1.07 | > 10 | – | – |
| CS(=O)(=O)Nc1ccc(-c2cc(C(=O)N[C@@H]3CCCC[C@H]3O)cnc2OCC2CC2)cc1 | – | 1.9 | > 10 | – | – |
| O=C(N[C@@H]1CCCC[C@H]1O)c1cnc(OCC2CC2)c(-c2ccccc2Cl)c1 | – | 0.19 | > 10 | – | – |
| O=C(N[C@@H]1CCCC[C@H]1O)c1ccc(OCC2CC2)c(-c2ccc(Cl)cc2)n1 | – | 1.83 | 0.863 | – | – |
| O=C(N[C@@H]1CCCC[C@H]1O)c1cnc(OCc2ccncc2)c(-c2ccc(Cl)cc2)c1 | 118 | 0.0587 | > 10 | – | – |
| O=C(N[C@@H]1CCCC[C@H]1O)c1cnc(OCC2CC2)c(-c2ccc(Cl)cc2)n1 | – | 0.0258 | 0.801 | – | – |
| O=C(N[C@@H]1CCCC[C@@H]1O)c1cnc(OCC2CC2)c(-c2ccc(Cl)cc2)c1 | 163 | 0.186 | > 5 | – | – |
| O=C(N[C@@H]1CCCC[C@H]1O)c1cnc(OCC2CC2)c(-c2ccc(OC(F)(F)F)cc2)c1 | 0 | 0.0236 | > 10 | – | – |
| N#Cc1ccc(-c2cc(C(=O)N[C@@H]3CCCC[C@H]3O)cnc2OCC2CC2)cc1 | – | 0.0236 | > 10 | – | – |
| O=C(N[C@@H]1CCCC[C@H]1O)c1cnc(OCc2cccnc2)c(-c2ccc(Cl)cc2)c1 | 374 | 0.0235 | > 10 | – | – |
| C[C@](O)(CNC(=O)c1cnc(OCC2CC2)c(-c2ccc(Cl)cc2)c1)C1CC1 | 2.4 | 0.0343 | > 10 | – | – |
| NS(=O)(=O)c1ccc(-c2cc(C(=O)N[C@@H]3CCCC[C@H]3O)cnc2OCC2CC2)cc1 | – | > 10 | > 10 | – | – |
| O=C(N[C@@H]1CCCC[C@H]1O)c1cnc(OC2CCCCC2)c(-c2ccc(Cl)cc2)c1 | 662 | 3.03 | > 10 | – | – |
| O=C(N[C@@H]1CCCC[C@H]1O)c1cnc(OCC2CC2)c(-c2cccc(Cl)c2)c1 | – | 0.129 | > 5 | – | – |
| Cc1c(C(=O)N[C@@H]2CCCC[C@H]2O)cc(-c2cc(C(F)(F)F)ccc2Cl)n1CC1CCCCC1 | 1323 | – | – | 0.0095 | > 5 |
